In brackets after ≈: the same amount, converted by molar mass. One block for each compound: values may come before it. Activity calls are given as the source filed them. No cut-off for these calls is given here.
What was measured:
Candida albicans [1] = assay: Antifungal activity against Candida albicans ATCC 10231 assessed as lowest concentration required for total inhibition by broth dilution assay; type: functional; settings: read-out: MIC100
In short: (§1)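 Broth dilution against dermatophytes, C. albicans ATCC 10231 and 14053, and C. neoformans. The end point is the lowest concentration with total inhibition. "<" marks the lowest level tested, and ">" marks partial growth at that dilution.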

Microsporum audouinii = assay: Antifungal activity against Microsporum audouinii assessed as lowest concentration required for total inhibition broth dilution assay; type: functional; settings: read-out: MIC100; in short: as §1
[2] = Lipophilic-hydrophilic balance, Rm of the compound assessed as change in compound Rm to miconazole Rm by reverse-phase TLC method; type: physicochemical
[3] = test system: Trichophyton mentagrophytes; assay: Antifungal activity against Trichophyton mentagrophytes assessed as lowest concentration required for total inhibition broth dilution assay; type: functional; settings: read-out: MIC100; in short: as §1
Candida albicans [4] = assay: Antifungal activity against Candida albicans ATCC 14053 assessed as lowest concentration required for total inhibition by broth dilution assay; type: functional; settings: read-out: MIC100; in short: as §1
Epidermophyton floccosum = assay: Antifungal activity against Epidermophyton floccosum assessed as lowest concentration required for total inhibition broth dilution assay; type: functional; settings: read-out: MIC100; in short: as §1
Pasteurella multocida = assay: Antibacterial activity against Pasteurella multocida ATCC 19427 assessed as lowest concentration required for total inhibition by broth microdilution assay; type: functional; settings: read-out: MIC100
In short: (§2)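 Broth microdilution against the listed ATCC […] strains. The value is the lowest concentration giving total inhibition. "<" marks the lowest level tested, and ">" marks partial growth at that dilution.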

Candida albicans [5] = assay: Antifungal activity against Candida albicans in mouse vaginal infection model compound applied intravaginally as 2% formulation in an aqueous propylene glycol cream for 4 days bid; type: functional, organism-based; settings: Vagina
In short: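 Mice with vaginal C. albicans infection, following Wildfeuer's method. The compound was applied intravaginally as a 2% formulation in an aqueous propylene glycol cream, twice daily for 4 days. Read-out was animals cured over total number infected.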

Enterococcus faecalis = assay: Antibacterial activity against Streptococcus faecalis ATCC 14506 assessed as lowest concentration required for total inhibition by broth microdilution assay; type: functional; settings: read-out: MIC100; in short: as §2
Nannizzia gypsea = assay: Antifungal activity against Microsporum gypseum assessed as lowest concentration required for total inhibition broth dilution assay; type: functional; settings: read-out: MIC100; in short: as §1
[6] = test system: Erysipelothrix rhusiopathiae; assay: Antibacterial activity against Erysipelothrix insidiosa ATCC 19414 assessed as lowest concentration required for total inhibition by broth microdilution assay; type: functional; settings: read-out: MIC100; in short: as §2
Staphylococcus aureus = assay: Antibacterial activity against Staphylococcus aureus ATCC 12600 assessed as lowest concentration required for total inhibition by broth microdilution assay; type: functional; settings: read-out: MIC100; in short: as §2
Cutibacterium acnes = assay: Antibacterial activity against Corynebacterium acnes ATCC 11828 assessed as lowest concentration required for total inhibition by broth microdilution assay; type: functional; settings: read-out: MIC100; in short: as §2
Cryptococcus neoformans = assay: Antifungal activity against Cryptococcus neoformans assessed as lowest concentration required for total inhibition by broth dilution assay; type: functional; settings: read-out: MIC100; in short: as §1
[7] = silicone oil-impregnated silica gel, MeCN-H2O-AcOH

SMILES: O=C(Cc1ccc(Cl)cc1)OC(Cn1ccnc1)c1ccc(Cl)cc1.O=C(O)C(=O)O (stereo not given)
MIC (Candida albicans [1]): 50 µg/mL
MIC (Microsporum audouinii): 10 µg/mL
deltaRm ([2]; octanol/water): -0.42
MIC [3]: 10 µg/mL
MIC (Candida albicans [4]): 50 µg/mL
MIC (Epidermophyton floccosum): 1 µg/mL

SMILES: O=C(O)C(=O)O.O=C(Oc1ccc(Cl)cc1)OC(Cn1ccnc1)c1ccc(Cl)cc1 (stereo not given)
MIC (Candida albicans [1]): > 100 µg/mL
MIC (Microsporum audouinii): 100 µg/mL
deltaRm [2, 7]: -0.52
MIC [3]: 10 µg/mL
MIC (Candida albicans [4]): > 100 µg/mL
MIC (Epidermophyton floccosum): 10 µg/mL

SMILES: CCCCCCCC(=O)SC(Cn1ccnc1)c1ccc(Cl)cc1Cl.O=C(O)C(=O)O (stereo not given)
MIC (Pasteurella multocida): 1 µg/mL
Activity (Candida albicans [5]): inactive
MIC (Candida albicans [1]): 10 µg/mL
MIC (Enterococcus faecalis): 30 µg/mL
MIC (Nannizzia gypsea): 30 µg/mL
MIC [6]: 30 µg/mL
deltaRm [2, 7]: 0.44
MIC (Staphylococcus aureus): 3 µg/mL
MIC (Cutibacterium acnes): 100 µg/mL
MIC [3]: 10 µg/mL
MIC (Cryptococcus neoformans): < 1 µg/mL
MIC (Candida albicans [4]): 10 µg/mL
MIC (Epidermophyton floccosum): < 0.1 µg/mL

SMILES: O=C(OC(Cn1ccnc1)c1ccc(Cl)cc1)c1ccc(Cl)cc1.O=[N+]([O-])O (stereo not given)
MIC (Candida albicans [1]): > 100 µg/mL
MIC (Microsporum audouinii): 100 µg/mL
deltaRm [2, 7]: -0.31
MIC [3]: > 100 µg/mL
MIC (Cryptococcus neoformans): 10 µg/mL
MIC (Candida albicans [4]): > 100 µg/mL
MIC (Epidermophyton floccosum): 100 µg/mL

SMILES: O=C(SC(Cn1ccnc1)c1ccc(Cl)cc1Cl)c1ccc(Cl)cc1.O=[N+]([O-])O (stereo not given)
MIC (Pasteurella multocida): 1 µg/mL
Activity (Candida albicans [5]): Active
MIC (Candida albicans [1]): 10 µg/mL
MIC (Enterococcus faecalis): 100 µg/mL
MIC (Nannizzia gypsea): 30 µg/mL
MIC [6]: > 100 µg/mL
deltaRm [2, 7]: -0.03
MIC (Staphylococcus aureus): 3 µg/mL
MIC (Cutibacterium acnes): > 100 µg/mL
MIC [3]: 10 µg/mL
MIC (Cryptococcus neoformans): < 1 µg/mL
MIC (Candida albicans [4]): 10 µg/mL
MIC (Epidermophyton floccosum): < 0.1 µg/mL

The next lines start with results.

MIC (Candida albicans [1]): > 300 µg/mL
MIC (Microsporum audouinii): 33 µg/mL
deltaRm [2, 7]: -0.54
MIC [3]: 10 µg/mL
MIC (Candida albicans [4]): > 300 µg/mL
MIC (Epidermophyton floccosum): 0.33 µg/mL
SMILES: O=C(O)C(=O)O.O=C(OC(Cn1ccnc1)c1ccc(Cl)cc1Cl)c1ccc([N+](=O)[O-])cc1 (stereo not given)

MIC (Candida albicans [1]): 100 µg/mL
MIC (Microsporum audouinii): 50 µg/mL
deltaRm [2, 7]: -0.49
MIC [3]: 10 µg/mL
MIC (Candida albicans [4]): 100 µg/mL
MIC (Epidermophyton floccosum): 5 µg/mL
SMILES: O=C(O)C(=O)O.O=C(OC(Cn1ccnc1)c1ccc(Cl)cc1)c1ccccc1Cl (stereo not given)

MIC (Candida albicans [1]): 50 µg/mL
MIC (Microsporum audouinii): 5 µg/mL
deltaRm [2, 7]: -0.27
MIC [3]: < 0.1 µg/mL
MIC (Cryptococcus neoformans): 1 µg/mL
MIC (Candida albicans [4]): 50 µg/mL
MIC (Epidermophyton floccosum): < 0.1 µg/mL
SMILES: CCOC(=S)SC(Cn1ccnc1)c1ccc(Cl)cc1Cl.O=[N+]([O-])O (stereo not given)

MIC (Candida albicans [1]): 30 µg/mL
MIC (Nannizzia gypsea): 3 µg/mL
deltaRm [2, 7]: 0.19
MIC [3]: 3 µg/mL
MIC (Cryptococcus neoformans): 1 µg/mL
MIC (Candida albicans [4]): 10 µg/mL
MIC (Epidermophyton floccosum): < 0.1 µg/mL
SMILES: CCCCOC(=S)SC(Cn1ccnc1)c1ccc(Cl)cc1Cl.O=[N+]([O-])O (stereo not given)
Activity (Candida albicans [5]): Active

MIC (Pasteurella multocida): < 0.1 µg/mL
MIC (Candida albicans [1]): 30 µg/mL (≈ 72.1 µM)
MIC (Enterococcus faecalis): 10 µg/mL (≈ 24 µM)
MIC (Nannizzia gypsea): 3 µg/mL (≈ 7.21 µM)
MIC [6]: 3 µg/mL (≈ 7.21 µM)
deltaRm [2, 7]: 0
MIC (Staphylococcus aureus): 1 µg/mL (≈ 2.4 µM)
MIC (Cutibacterium acnes): 10 µg/mL (≈ 24 µM)
MIC [3]: 3 µg/mL (≈ 7.21 µM)
MIC (Cryptococcus neoformans): < 0.3 µg/mL
MIC (Candida albicans [4]): 30 µg/mL (≈ 72.1 µM)
MIC (Epidermophyton floccosum): < 0.1 µg/mL
SMILES: Clc1ccc(COC(Cn2ccnc2)c2ccc(Cl)cc2Cl)c(Cl)c1 (stereo not given) [MICONAZOLE]
Activity (Candida albicans [5]): Active

From ChEMBL document CHEMBL3244395, “Antimycotic imidazoles. 2. Synthesis and antifungal properties of esters of 1-[2-hydroxy(mercapto)-2-phenylethyl]-1H-imidazoles” (J Med Chem, 1978)
